Source: article PMC8821119 (Clinical breast cancer, 2021)
“And” between values parts separate entries of the source, which are not always exact repeats. Equal values may be shown once.

Key:
[1] = test system: early stage ERα+ breast cancer patients; settings: short-term MK0752 added to letrozole or tamoxifen, neo-adjuvant; cited from earlier work
[2] = test system: HER2-enriched breast cancer; settings: cited from earlier work
[3] = test system: PKCα-overexpressing, Notch4-positive ER+ cells; settings: reverses endocrine resistance; cited from earlier work
T47D:PKCα cells = test: Secondary mammosphere formation assay; format: cell-based; settings: 7 days
Procedure, shortened: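 T47D cells electroporated with a PKCα plasmid; G418-resistant clone F2 was chosen for PKCα overexpression on Western blot and STR-authenticated as T47D. Secondary mammosphere cultures were treated with test compound (30 nM), alone or with a γ-secretase inhibitor (5 μM), at pilot-chosen concentrations. Mammospheres counted after 7 days; 3 independent experiments, mean ± standard deviation.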

[4] = test system: patients with ER+ metastatic breast cancer; design: species or system human; settings: in vivo
Notch1 cleavage = settings: cited from earlier work
[5] = test system: ER+ metastatic breast cancer; test: Phase Ib trial: clinical response; format: in vivo, human; settings: RO4929097 with exemestane
plasma protein = settings: cited from earlier work
clinical = settings: human, in vivo

O=C(O)CC[C@H]1CC[C@@](c2cc(F)ccc2F)(S(=O)(=O)c2ccc(Cl)cc2)CC1 [MK0752]
Ki67 expression in tumors [1]: significantly affected Ki67 expression | Toxicity [1]: no significant toxicity

O=S1(=O)N[C@@]2(CN1CC(F)(F)F)[C@@H]1CC[C@H]2Cc2ccc(/C=C/CN3CCC(C(F)(F)F)CC3)cc2C1 [MRK003]
Effect on tumor volume ([2]; MRK003 alone): virtually no effect on tumor volume | Tumor recurrence ([2]; MRK003 in combination with trastuzumab): abrogated tumor recurrence | Tumor response and toxicity [3]: causes tumor regression without significant toxicity

CC(C)(C(=O)NCC(F)(F)C(F)(F)F)C(=O)N[C@@H]1C(=O)Nc2ccccc2-c2ccccc21 [RO4929097]
Mammosphere numbers (T47D:PKCα cells; RO4929097 alone (5 μM)): significantly decreased mammosphere numbers | Dose-Limiting Toxicity (DLT) observed [4]: Rash | IC50s observed by the authors earlier (Notch1 cleavage): nanomolar range | IC50 (Notch1 cleavage; read-out: in vitro IC50 in cell-based assays for Notch1 cleavage): 5 nM | Complete responses (CR) [5]: No complete responses | Patients with stable disease for ≥ 6 months [5]: Twenty | Total clinical benefit rate (CR+PR+SD ≥ 6 months) [5]: 20% | Partial response (PR), number of patients ([5]; 14 evaluable patients): one | Progressive disease, number of patients ([5]; 14 evaluable patients): 7 and 6 | Stable disease (SD), number of patients ([5]; 14 evaluable patients): 6 and 7 | Estimated overall survival (OS) at 6 months ([5]; interval 60–100%): 79% | Plasma protein binding (plasma protein): highly plasma protein-bound | Drug levels six days after dosing (clinical): nearly unquantifiable levels | AUC(0-t) (clinical; po, 20 mg): 4550 ng·h/mL | Clearance mean (±st dev) (clinical; po, 20 mg): 2.3 (±1.5) L/hr | Cmax (clinical; po, 20 mg): 266 ng/mL | Tmax (clinical; po, 20 mg): 3 h | half-life (clinical; po, 20 mg): 26 h | AUC(0-t) (clinical; po, 30 mg): 7710 ng·h/mL | Clearance mean (±st dev) (clinical; po, 30 mg): 2.1 (±0.3) L/hr | Cmax (clinical; po, 30 mg): 1050 ng/mL | Tmax (clinical; po, 30 mg): 0.5 h | half-life (clinical; po, 30 mg): 20.7 h | AUC(0-t) (clinical; po, 45 mg): 10400 ng·h/mL | Clearance mean (±st dev) (clinical; po, 45 mg): 2.8 (±2.2) L/hr | Cmax (clinical; po, 45 mg): 1110 ng/mL | Tmax mean (range) (clinical; po, 45 mg): 1.5 (1–2) hr | half-life (clinical; po, 45 mg): 23.1 h | AUC(0-t) (clinical; po, 90 mg): 21100 ng·h/mL | Clearance mean (±st dev) (clinical; po, 90 mg): 2.8 L/h | Cmax (clinical; po, 90 mg): 2080 ng/mL | Tmax (clinical; po, 90 mg): 4.3 h | half-life (clinical; po, 90 mg): 13.6 h | AUC(0-t) (clinical; po, 140 mg): 19700 ng·h/mL | Clearance mean (±st dev) (clinical; po, 140 mg): 2.6 (±0.2) L/hr | Cmax (clinical; po, 140 mg): 1330 ng/mL | half-life (clinical; po, 140 mg): 33.4 h

C=C1C[C@@H]2[C@H](CC[C@]3(C)C(=O)CC[C@@H]23)[C@@]2(C)C=CC(=O)C=C12 [exemestane, reference compound]
Protein-bound (plasma protein): 90%

C[C@]12CC[C@@H]3c4ccc(O)cc4C[C@@H](CCCCCCCCC[S+]([O-])CCCC(F)(F)C(F)(F)F)[C@H]3[C@@H]1CC[C@@H]2O (some centres unmarked) [fulvestrant, reference compound]
Mammosphere sensitivity to single agent (T47D:PKCα cells; fulvestrant alone (30 nM)): partially sensitive
